In brackets after ≈: the same amount, converted by molar mass. Activity calls are given as the source filed them. The rule behind the calls is not given here.
Experiments:
HCC 2998 = assay: Growth inhibition of human HCC2998 cells incubated for 48 hrs by sulforhodamine B assay; format: functional; details: HCC 2998, 48 h
T47D = assay: Growth inhibition of human T47D cells incubated for 48 hrs by sulforhodamine B assay; format: functional
SF-295 = assay: Growth inhibition of human SF295 cells incubated for 48 hrs by sulforhodamine B assay; format: functional; details: SF-295, 48 h
[1] = target: DNA topoisomerase 2-alpha (Homo sapiens, UniProt P11388); assay: Inhibition of human topoisomerase-2alpha-mediated relaxation of supercoiled pBR322 DNA after 1 hr by ethidium bromide staining based agarose gel electrophoresis
Sequence of DNA topoisomerase 2-alpha (P11388 whole entry): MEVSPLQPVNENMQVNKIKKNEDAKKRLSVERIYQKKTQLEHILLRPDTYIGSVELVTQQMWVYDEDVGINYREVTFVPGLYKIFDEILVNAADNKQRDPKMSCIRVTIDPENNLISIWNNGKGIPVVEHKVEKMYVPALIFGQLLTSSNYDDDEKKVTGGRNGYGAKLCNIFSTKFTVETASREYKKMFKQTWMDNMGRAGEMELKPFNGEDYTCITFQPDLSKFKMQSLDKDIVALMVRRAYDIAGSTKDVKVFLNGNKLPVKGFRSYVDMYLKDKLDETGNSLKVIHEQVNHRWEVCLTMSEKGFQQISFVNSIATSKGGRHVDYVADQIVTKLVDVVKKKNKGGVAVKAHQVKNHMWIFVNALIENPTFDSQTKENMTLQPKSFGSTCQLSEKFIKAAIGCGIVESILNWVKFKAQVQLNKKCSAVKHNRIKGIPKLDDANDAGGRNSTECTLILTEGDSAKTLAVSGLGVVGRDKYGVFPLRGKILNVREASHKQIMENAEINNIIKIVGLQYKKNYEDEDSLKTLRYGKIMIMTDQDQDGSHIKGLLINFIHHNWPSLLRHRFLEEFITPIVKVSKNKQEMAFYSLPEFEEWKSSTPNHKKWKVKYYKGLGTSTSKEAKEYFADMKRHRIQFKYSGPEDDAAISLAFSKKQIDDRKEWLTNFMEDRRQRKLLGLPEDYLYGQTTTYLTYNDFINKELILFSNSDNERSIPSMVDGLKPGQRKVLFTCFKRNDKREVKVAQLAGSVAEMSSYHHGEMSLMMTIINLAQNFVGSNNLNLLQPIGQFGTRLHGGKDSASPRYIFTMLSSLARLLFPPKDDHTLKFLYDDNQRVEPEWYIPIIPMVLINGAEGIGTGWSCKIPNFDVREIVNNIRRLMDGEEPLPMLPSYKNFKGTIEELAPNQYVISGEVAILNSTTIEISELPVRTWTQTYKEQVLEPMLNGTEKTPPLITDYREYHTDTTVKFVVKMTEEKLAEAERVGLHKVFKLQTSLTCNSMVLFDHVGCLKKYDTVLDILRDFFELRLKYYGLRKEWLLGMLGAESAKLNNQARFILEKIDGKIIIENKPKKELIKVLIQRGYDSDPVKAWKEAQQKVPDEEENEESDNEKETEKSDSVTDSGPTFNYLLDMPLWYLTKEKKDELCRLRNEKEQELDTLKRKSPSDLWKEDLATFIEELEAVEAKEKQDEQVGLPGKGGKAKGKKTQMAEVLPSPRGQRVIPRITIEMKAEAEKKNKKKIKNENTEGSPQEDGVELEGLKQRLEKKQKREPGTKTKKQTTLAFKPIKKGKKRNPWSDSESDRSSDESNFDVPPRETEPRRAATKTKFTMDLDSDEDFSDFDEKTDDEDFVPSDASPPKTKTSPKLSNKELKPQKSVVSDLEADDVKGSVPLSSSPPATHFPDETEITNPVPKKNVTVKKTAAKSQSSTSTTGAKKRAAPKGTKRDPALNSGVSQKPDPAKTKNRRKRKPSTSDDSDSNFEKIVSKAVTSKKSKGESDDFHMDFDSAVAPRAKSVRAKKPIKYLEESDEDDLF
How it was run: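 Supercoiled pBR322 was incubated with compound (0.5–100) and 1 U human topoisomerase IIα in enzyme buffer for 1 h at 37 °C. Reactions were stopped with Tris/EDTA/NaCl loading buffer (pH 8.0) and run on 1% agarose in TAE with 0.1% SDS (4.9 V/cm, 90 min), then stained with ethidium bromide. IC50 is the concentration reducing relaxation activity by 50%.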

HOP-92 = assay: Growth inhibition of human HOP92 cells incubated for 48 hrs by sulforhodamine B assay; format: functional; details: HOP-92, 48 h
SF-539 = assay: Growth inhibition of human SF539 cells incubated for 48 hrs by sulforhodamine B assay; format: functional; details: SF-539, 48 h
RXF 393 = assay: Growth inhibition of human RXF393 cells incubated for 48 hrs by sulforhodamine B assay; format: functional; details: RXF 393, 48 h
NCI-H23 = assay: Growth inhibition of human NCI-H23 cells incubated for 48 hrs by sulforhodamine B assay; format: functional; details: NCI-H23, 48 h
OVCAR-8 = assay: Growth inhibition of human OVCAR8 cells incubated for 48 hrs by sulforhodamine B assay; format: functional; details: OVCAR-8, 48 h
A498 = assay: Growth inhibition of human A498 cells incubated for 48 hrs by sulforhodamine B assay; format: functional; details: A498, 48 h
Thermus aquaticus = assay: Inhibition of Thermus aquaticus DNA polymerase-mediated amplification of fragment of pBR322 by PCR
How it was run: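 PCR amplification of a pBR322 fragment by Taq polymerase with increasing compound (0.25–40) for 25 cycles: 94 °C, 58 °C and 72 °C, 30 s each. Products were run on 2% agarose in 0.5X TBE (4.2 V/cm, 1.5 h) and stained with ethidium bromide. IC50 is the concentration halving activity; MIC is the lowest concentration that suppresses activity.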

U-251 = assay: Growth inhibition of human U251 cells incubated for 48 hrs by sulforhodamine B assay; format: functional; details: U-251, 48 h
NCI-H322M = assay: Growth inhibition of human NCI-H322M cells incubated for 48 hrs by sulforhodamine B assay; format: functional
Homo sapiens = species: Homo sapiens; assay: Stabilization of 5'Dabcyl/3'FAM labeled human telomeric sequence G-quadruplex DNA assessed as increase in melting temperature at 2.5 uM pretreated for 5 mins at 30 degreeC followed by 5 mins incubation at 95 degreeC by fluorescence assay
How it was run: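 FRET melting in LiP buffer (10 mM LiOH, 50 mM KCl, pH 7.0 with H3PO4), ex 488 nm, em 520 nm. Samples were held 5 min at 30 °C, heated at 1 °C/min to 95 °C, held 5 min, then re-annealed. Tm came from first derivatives; ΔTm = shift with ligand at 2.5; at least three runs.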

DU-145 = assay: Growth inhibition of human DU145 cells incubated for 48 hrs by sulforhodamine B assay; format: functional; details: DU-145, 48 h
MOLT-4 = assay: Growth inhibition of human MOLT4 cells incubated for 48 hrs by sulforhodamine B assay; format: functional; details: MOLT-4, 48 h
MCF7 = assay: Growth inhibition of human MCF7 cells incubated for 48 hrs by sulforhodamine B assay; format: functional; details: MCF7, 48 h
UACC-257 = assay: Growth inhibition of human UACC257 cells incubated for 48 hrs by sulforhodamine B assay; format: functional; details: UACC-257, 48 h
COLO 205 = assay: Growth inhibition of human COLO205 cells incubated for 48 hrs by sulforhodamine B assay; format: functional; details: COLO 205, 48 h
[2] = target: Telomerase reverse transcriptase (Homo sapiens) (UniProt O14746); assay: Inhibition of telomerase activity in human HeLa cells using 5'AATCCGTCGAGCAGAGTT3' as substrate after 30 mins by Sybr green1 staining based TRAP-PCR method; format: cell-based
Sequence of Telomerase reverse transcriptase (Homo sapiens) (O14746 whole entry): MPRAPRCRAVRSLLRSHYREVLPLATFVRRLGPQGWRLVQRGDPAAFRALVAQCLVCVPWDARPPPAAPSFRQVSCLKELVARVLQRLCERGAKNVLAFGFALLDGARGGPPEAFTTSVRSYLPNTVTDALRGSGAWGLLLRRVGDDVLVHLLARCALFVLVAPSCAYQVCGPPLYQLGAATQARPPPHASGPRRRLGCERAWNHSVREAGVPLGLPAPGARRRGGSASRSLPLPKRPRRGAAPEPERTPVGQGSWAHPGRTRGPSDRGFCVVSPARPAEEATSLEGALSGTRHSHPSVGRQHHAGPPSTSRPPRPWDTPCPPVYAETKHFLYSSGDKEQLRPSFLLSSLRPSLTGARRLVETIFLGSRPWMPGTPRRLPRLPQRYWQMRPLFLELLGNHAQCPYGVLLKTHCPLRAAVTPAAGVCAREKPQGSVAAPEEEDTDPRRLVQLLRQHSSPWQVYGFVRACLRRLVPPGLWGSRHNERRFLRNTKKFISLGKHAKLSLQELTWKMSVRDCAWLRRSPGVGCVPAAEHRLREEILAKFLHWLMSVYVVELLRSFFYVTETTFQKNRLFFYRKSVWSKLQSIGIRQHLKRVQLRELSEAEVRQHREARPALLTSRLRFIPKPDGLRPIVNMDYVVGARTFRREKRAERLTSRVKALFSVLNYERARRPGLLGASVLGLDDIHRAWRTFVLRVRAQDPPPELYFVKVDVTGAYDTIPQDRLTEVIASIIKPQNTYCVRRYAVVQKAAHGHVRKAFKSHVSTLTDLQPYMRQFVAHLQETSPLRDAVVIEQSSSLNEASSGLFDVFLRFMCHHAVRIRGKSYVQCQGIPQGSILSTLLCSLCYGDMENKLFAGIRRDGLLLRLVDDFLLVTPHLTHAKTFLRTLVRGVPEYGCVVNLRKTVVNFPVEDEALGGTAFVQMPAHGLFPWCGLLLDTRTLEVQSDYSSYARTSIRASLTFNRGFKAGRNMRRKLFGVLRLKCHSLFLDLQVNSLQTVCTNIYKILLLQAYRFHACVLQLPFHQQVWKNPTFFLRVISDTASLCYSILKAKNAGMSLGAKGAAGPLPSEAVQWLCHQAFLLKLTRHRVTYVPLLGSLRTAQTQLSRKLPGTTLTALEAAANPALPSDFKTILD

Escherichia coli [3] = assay: Binding affinity to Escherichia coli supercoiled pBR322 DNA up to 100 uM by agarose gel electrophoresis
How it was run: (§1)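 Supercoiled pBR322 mixed with ligand (0–100 µM) in 10 mM Tris, 50 mM KCl with no enzyme, then run on agarose gel. Shift in electrophoretic mobility was read as intercalation/binding.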

Jurkat [4] = assay: Induction of apoptosis in human Jurkat T cells assessed as PARP cleavage at 3.2 uM after 24 hrs by flow cytometry (reference value: 4.8%); format: functional
Escherichia coli [5] = assay: Binding affinity to Escherichia coli supercoiled pBR322 DNA assessed as DNA intercalation up to 100 uM by agarose gel electrophoresis; how it was run: as §1
Jurkat [6] = assay: Cell cycle arrest in human Jurkat T cells assessed as accumulation at G2/M phase at 3.2 uM after 24 hrs by propidium iodide staining based flow cytometry (reference value: 17.1 to 20.8%); format: functional
Jurkat [7] = assay: Induction of apoptosis in human Jurkat T cells at 6.4 uM after 24 hrs by annexin V-phycoerythrin/7-AAD staining based flow cytometry (reference value: 5.8 to 6.6%); format: functional
Jurkat [8] = assay: Cell cycle arrest in human Jurkat T cells assessed as accumulation at G0/G1 phase at 3.2 uM after 24 hrs by propidium iodide staining based flow cytometry (reference value: 62.7 to 68.6%); format: functional

| SMILES | GI50 (HCC 2998) [nM] | GI50 (T47D) [nM] | GI50 (SF-295) [nM] | IC50 [1] [nM] | GI50 (HOP-92) [nM] | GI50 (SF-539) [nM] | GI50 (RXF 393) [nM] | GI50 (NCI-H23) [nM] | GI50 (OVCAR-8) [nM] | GI50 (A498) [nM] | MIC (Thermus aquaticus) [µM] | GI50 (U-251) [nM] | GI50 (NCI-H322M) [nM] | ΔTm (Homo sapiens) [°C] | GI50 (DU-145) [nM] | GI50 (MOLT-4) [nM] | GI50 (MCF7) [nM] | GI50 (UACC-257) [nM] | GI50 (COLO 205) [nM] | also measured |
| --- | --- | --- | --- | --- | --- | --- | --- | --- | --- | --- | --- | --- | --- | --- | --- | --- | --- | --- | --- | --- |
| COc1ccccc1CNCCCN1C(=O)c2ccc3c4c(ccc(c24)C1=O)C(=O)N(CCCOCCCCOCCCN)C3=O | 635 | 976 | 1420 | 5500 | 2080 | 1680 | 771 | 605 | 491 | 1320 | 1 (≈ 0.631 µg/mL) | 1240 | 1900 | 12.9 | 1780 | 546 | 333 | 283 | 233 | – |
| CNCCCNCCCCNCCCN1C(=O)c2ccc3c4c(ccc(c24)C1=O)C(=O)N(CCCNCc1ccccc1OC)C3=O | 3120 | 342 | 1330 | – | 2210 | 2040 | 3820 | 2990 | 2890 | 1780 | – | 3240 | 2210 | 26.1 | 5090 | 5210 | 2770 | 1250 | 1380 | – |
| COc1ccccc1CNCCCN1C(=O)c2ccc3c4c(ccc(c24)C1=O)C(=O)N(CCCNCCNCCCN)C3=O | 2250 | 1510 | 2770 | – | 6700 | 2880 | 1650 | 1720 | 2080 | 5010 | – | 1170 | – | 22 | 3650 | 173 | 422 | 2530 | – | – |
| CNCCCNCCCN1C(=O)c2ccc3c4c(ccc(c24)C1=O)C(=O)N(CCCNCc1ccccc1OC)C3=O | 1930 | 1250 | 894 | – | 2130 | 782 | 1890 | 1260 | 797 | 1540 | – | 1610 | 2220 | 18 | 1050 | 534 | 512 | 1350 | 498 | – |
| COc1ccccc1CNCCCN1C(=O)c2ccc3c4c(ccc(c24)C1=O)C(=O)N(CCCCNCCCN)C3=O | 810 | 1300 | 3660 | 7000 | 2040 | 1680 | 886 | 747 | 826 | 4400 | 0.5 (≈ 0.286 µg/mL) | 787 | 2140 | 22.2 | 1600 | 939 | 643 | 916 | 690 | inhibition [2]: inactive; Activity (Escherichia coli [3]): Active |
| COc1ccccc1CNCCCN1C(=O)c2ccc3c4c(ccc(c24)C1=O)C(=O)N(CCCNCCCN)C3=O | 352 | 793 | 456 | 1500 | 1120 | 968 | 246 | 318 | 73 | 398 | 0.25 (≈ 0.139 µg/mL) | 108 | 1070 | 13.3 | 638 | 194 | 129 | 625 | 457 | inhibition [2]: inactive; Activity (Jurkat [4]): 7.2%; Activity (Escherichia coli [5]): Active; Activity (Jurkat [6]): 27.8%; Activity (Jurkat [7]): 14.5%; Activity (Jurkat [8]): 56.1% |
| COc1ccccc1CNCCCN1C(=O)c2ccc3c4c(ccc(c24)C1=O)C(=O)N(CCCN)C3=O | 1860 | 1170 | 1430 | – | 2100 | 1300 | 377 | 1340 | 421 | 1540 | – | 1590 | 1660 | 1.4 | 1380 | 433 | 302 | 424 | 570 | – |
| COc1ccccc1CNCCCN1C(=O)c2ccc3c4c(ccc(c24)C1=O)C(=O)N(CCCNCCCCNCCCN)C3=O | 296 | 214 | 1080 | 2200 | 687 | 426 | 324 | 356 | 288 | 1340 | 0.25 (≈ 0.157 µg/mL) | 328 | 1210 | 21.4 | 693 | 584 | 200 | 176 | 168 | – |
